p47phox inh – blocks human p47phox regulatory protein of NADPH oxidases | p47phox/p22phox peptide binding, fluorescence polarization, 2 h | P14598 | inhibition, % at 24.7 µM | hit rate 0.53% among 220,000;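 active = inhibition above about 30%, limit read from the data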;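 also: 0% = p47phox with labelled peptide and 100% = labelled peptide alone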
Target sequence (P14598 whole entry, looked up): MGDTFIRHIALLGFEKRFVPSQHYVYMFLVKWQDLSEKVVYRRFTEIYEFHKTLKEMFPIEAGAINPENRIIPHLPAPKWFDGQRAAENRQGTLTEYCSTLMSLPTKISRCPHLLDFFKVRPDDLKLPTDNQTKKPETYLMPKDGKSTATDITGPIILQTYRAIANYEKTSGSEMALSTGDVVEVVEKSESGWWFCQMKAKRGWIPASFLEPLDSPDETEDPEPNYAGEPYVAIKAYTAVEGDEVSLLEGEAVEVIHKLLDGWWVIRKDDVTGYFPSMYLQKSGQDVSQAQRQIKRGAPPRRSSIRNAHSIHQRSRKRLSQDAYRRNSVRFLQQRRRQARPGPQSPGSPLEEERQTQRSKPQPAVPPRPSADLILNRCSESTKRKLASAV
RBBP9 inhibitor – blocks human serine hydrolase RBBP9; inhibition, % at 7.94 µM; recombinant RBBP9, FP-Rh probe fluorescence polarization; O75884; hit rate 0.2% among 220,000;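 active = inhibition above the campaign mean of all tested compounds plus 3 SD, cut at about 14% in these data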;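 also: plate controls were DMSO wells with RBBP9 for no effect and wells lacking RBBP9 protein for full effect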
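Measured by: FP readout at 525/598 nm; material: recombinant human RBBP9; also added: Serine-hydrolase probe FP-Rh, 375 nM pre-mixing; medium: Tris buffer pH 8.0, NaCl, Pluronic; replication: one well per compound; doses: one concentration, 7.94 µM nominal, 0.794% DMSO; timing: preincubation 30 min plus labeling 45 min at 25 °C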
sdo1 growth – compounds rescuing growth of sdo1-depleted yeast, bone marrow failure model | hit rate 0.21% among 140,000 | S. cerevisiae sdo1-depleted JHY4D growth rescue, OD600 30 h; stronger effect = higher value; pdr5 snq2 efflux-pump mutant strain | AID 817 | z-score at 10 µM;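 active = z-score above 3 at both the 24 hr and the 30 hr optical density reads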;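 also: z-score against mean and SD of all compound wells on the same plate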
BB579 growth dn – yeast BB579 growth reduction in restrictive medium; S. cerevisiae BB579 growth, OD615, 48 h; inhibition, % at 10 µM; hit rate 0.51% among 140,000; AID 804;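 active = inhibition above a set limit, 3 SD over the mean compound inhibition, cut at about 44% in these data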
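System: Saccharomyces cerevisiae DeaD strain BB579, replicative lifespan model yeast. Buffer or medium: restrictive glucose-based CSMM-D medium. Doses: one dose, 10 µM compound with 0.25% DMSO. Timing: 4 h preincubation and 48 h exposure at 30 °C. Detection: turbidity as optical density at 615 nm. Benchmarks: amphotericin B 10 µg/mL, positive.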
Yeast lifespan up – yeast lifespan extension; AID 775; inhibition of the nicotinamide effect, % at 10 µM; S. cerevisiae growth with nicotinamide, OD615; deaD strain in restrictive glucose medium; hit rate 0.68% among 130,000;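 active = inhibition above a set limit, placed 3 SD over the median of all compounds, cut at about 26% in these data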;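 also: 0% = nicotinamide-treated wells and 100% = cells grown without nicotinamide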
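assay system = DeaD-strain S. cerevisiae | buffer or medium = restrictive glucose medium | reagent = 1.5 mM nicotinamide | compound = 10 µM single point, 0.25% DMSO | incubation = 48 h compound exposure at 30 °C, humidified | signal = OD615 measurement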
TbHK1 inh – T. brucei hexokinase 1 inhibition; hit rate 0.11% among 220,000; recombinant TbHK1, G6PDH-coupled NADH A340; inhibition, % at 10 µM;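 active = inhibition of 50% or more in the single-dose primary screen; inactive = inhibition below 50%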
The depositor's hits bear a star; · = no result given. The list is not random: actives were taken first. Their share in the collection is about 1.6%.

SMILES | p47phox inh | RBBP9 inhibitor | sdo1 growth | BB579 growth dn | Yeast lifespan up | TbHK1 inh
COCc1cc(=O)[nH]c(-c2ccccc2OC(F)(F)F)n1 | -0.3 | -7.0 | · | · | · | -9.2
CCOC(=O)/C(=C/c1ccc(OC(=O)c2ccncc2)cc1)C(C)=O | 0.8 | -6.3 | · | · | · | -11.2
Cc1cc(C(=O)N2CCN(C/C=C/c3ccccc3)CC2)cs1 | 54.3* | -10.3 | -0.82 | -24.2 | -11.2 | -3.8
COc1ccc2c3c(cccc13)NN=C2C | · | 14.7* | · | · | · | 13.1
Cc1ccc(C(=O)NC(=S)NCC2CCCO2)cc1 (stereo not drawn) | -1.6 | -6.2 | -0.42 | -33.4 | 31.9* | -3.3
Fc1ccccc1N1CCN(CCCNc2ccc3nncn3n2)CC1 | 1.7 | -10.2 | 0.66 | -15.3 | 27.3* | -1.2
Cn1c2ccccc2c(=O)n2c(=O)c3ccccc3cc12 | -2.9 | -8.3 | -0.3 | 47.1* | -7.4 | -17.3
Cc1ccc(NCc2ccccc2OCc2ccccc2F)cc1 | -3.0 | 6.7 | 0.19 | -32.5 | -11.4 | 6.9
O=C1c2cccc3cccc(c23)C(=O)N1/N=C/c1ccc(O)cc1O | -119.7 | -3.1 | 0.12 | -12.8 | -2.1 | 0.9
Cc1ccc(Nc2cc(C)nn2-c2nc(C)cc(=O)[nH]2)cc1 | -12.6 | 1.7 | -2.3 | 99.7* | -27.0 | 9.2
COc1ccc(C(=O)c2ccc(OC)c3cccc(O)c23)cc1OC | -12.0 | 3.5 | -1.59 | -39.3 | -1.2 | -17.7
Cc1ccc(Nc2cc(C)nn2-c2nc(C)cc(C)n2)cc1 | -2.9 | -5.6 | -1.22 | 24.6 | -10.3 | 1.7
O=C(NCCN1CCOCC1)c1ccc2c(c1)N(Cc1ccccc1F)C(=O)c1ccccc1S2 | -13.8 | -8.4 | · | · | · | -6.9
O=c1cc(CN2CCc3ccccc3C2)nc2sccn12 | -15.4 | -0.1 | · | · | · | -5.4
COc1ccc(NCc2ccc([N+](=O)[O-])s2)c(OC)c1 | 5.8 | -0.3 | -0.07 | 99.7* | -7.7 | -18.8
COc1cccc(C(=O)O/N=C(\N)Cc2ccc(Cl)cc2)c1 | -10.9 | 1.6 | -2.31 | 100.0* | -12.7 | 3.4
N#C/C(=C/c1cn(-c2ccccc2)nc1-c1cccc(OCc2ccc(F)cc2)c1)C(=O)NCCCn1ccnc1 | 8.0 | -12.2 | -1.22 | 62.8* | -5.7 | -9.3
Cc1onc(-c2ccccc2)c1C(=O)NNC(=S)NC(=O)c1ccc2c(c1)OCO2 | -10.8 | -6.4 | · | · | · | -10.7
CCOC(=O)c1cnc2c(c(C)nn2CC)c1NC1CC1 | -2.8 | -0.5 | · | · | · | 3.5
CCCCN(C)C(=O)CCC(=O)NNc1nc2ccccc2c2nc(C)nn12 | -20.1 | -2.8 | 0.24 | -8.8 | -0.4 | 2.5
COc1cc(CC(=O)OCC(=O)Nc2ccc(Cl)c(S(=O)(=O)N(C)C)c2)cc(OC)c1OC | 33.6* | 2.1 | · | · | · | -4.3
O=C(Nc1nc2ccccc2n1CCN1CCOCC1)c1ccc(Cl)cc1 | -11.8 | -1.4 | · | · | · | -9.7
COc1ccc(NS(=O)(=O)c2ccc(N3CCOCC3)c(NC(=O)c3cccc(F)c3)c2)cc1 | 50.5* | -10.0 | -1.13 | 2.1 | 0.6 | -3.9
CCc1nc2cc(C)nn2c2nc3ccccc3n12 | -5.8 | 5.8 | 0.86 | 10.4 | -20.6 | -5.4
CC1=C(C#N)c2nc(N)c(C#N)c(C)c2/C1=C\c1ccc(-c2ccccc2C(=O)O)o1 | 37.1* | -5.5 | · | · | · | -2.4
SMILES | p47phox inh | RBBP9 inhibitor | sdo1 growth | BB579 growth dn | Yeast lifespan up | TbHK1 inh
COc1ccc(NCC(=O)Nc2ccc(Br)cc2F)c(OC)c1 | -1.1 | 2.8 | · | · | · | -7.6
COc1ccc(N(CC(=O)N2CCN(c3ccccc3)CC2)S(=O)(=O)c2c(C)noc2C)cc1 | -12.8 | -5.7 | -0.43 | 30.5 | -2.6 | -17.5
CCCSc1nc(N)cc(=O)[nH]1 | -11.2 | 6.7 | 0.46 | -28.2 | 33.8* | 1.6
Cc1nn(C(C)(C)C)c(OC(=O)c2ccc(Br)o2)c1Sc1ccccc1 | -11.5 | -4.5 | -0.47 | -26.5 | 32.8* | -8.4
O=C(NC(=S)Nc1ccc(S(=O)(=O)Nc2nccs2)cc1)c1ccc(F)cc1 | -25.3 | -0.2 | 2.29 | -6.4 | -0.2 | 14.0
COc1cc(C2NC(=O)NC(c3ccccc3)=C2C(C)=O)cc([N+](=O)[O-])c1O (stereo not drawn) | -9.8 | 0.3 | · | · | · | -9.2
CCCCCOc1ccc(NC(=O)C(=O)NCC2CCCN2CC)cc1 (stereo not drawn) | -9.3 | 1.8 | · | · | · | 5.3
CN1C2=CC=CC=CC2=[N+](C)C12C([N+](=O)[O-])=CC(=[N+]([O-])[O-])C=C2[N+](=O)[O-] (stereo not drawn) | 60.7* | -3.0 | · | · | · | -17.0

Source: PubChem BioAssay (several laboratories)
